Screening data: PubChem, Broad Institute
Hits are enriched below; roughly 2.4% of the tested compounds scored in any of these assays.
rRNA inh HTS – inhibitors of bacterial rRNA selective over humanized ribosomes; 350,000 tested, 1.6% active; E. coli WT GFP vs humanized-ribosome RFP mutants, fluorescence, 24 h; active compounds read low; DMSO median 0, no signal -100; GFP signal change (wild-type ribosome), % (concentration not given with the values);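 active = significant combined selectivity score with lowered wild-type GFP, culture density cut under 30%, mutant RFP and density less affected; inactive = any of these conditions unmet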
Casp6 inh – caspase-6 (human) enzyme inhibition; purified caspase-6, Z-VEID-R110 cleavage fluorescence; 350,000 tested, 0.53% active; AID 686996; inhibition, % at 12.5 µM;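 active = mean inhibition across replicates at least about 35%, with every replicate also reaching that limit, limit read from the data; inconclusive = only one of the two criteria met; inactive = neither criterion met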;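 note: 0% = median of neutral control wells and 100% = no fluorescence left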
S100A4 MyoIIA – blocks human S100A4 binding to myosin IIA peptide; P26447; S100A4/TAMRA-MyoIIA peptide fluorescence polarization; inhibition, % at 10.7 µM; 360,000 tested, 0.14% active; AID 652163;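 active = mean inhibition of at least 70% across replicates, with every replicate also reaching that level; inconclusive = mean inhibition reaches 70% but some replicates fall short; inactive = mean inhibition below 70%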
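Test system: S100A4 monomer protein; Medium: HEPES pH 7.2 with CaCl2, KCl, NaCl, DTT, Triton; Probe or stimulus: TAMRA-labelled myosin IIA heavy-chain peptide probe, 5 nM; Doses: one dose per compound; Times: polarization read 5 min after assay mix addition, stable 5–60 min; Benchmarks: neutral control DMSO, positive control TFP.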
ARNT-TACC3 inh – ARNT/TACC3 interaction disruption. Q9Y6A5. AlphaScreen His-ARNT PAS-B/GST-TACC3 binding, luminescence; TACC3 fragment carries E629A point mutation. inhibition, % at 9.99 µM. 390,000 tested, 0.66% active;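 active = mean inhibition of replicates at least 50% and at least half of replicates each reaching 50%; inconclusive = half or more replicates reach 50% but mean below 50%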;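 note: 0% = complete ARNT plus TACC3 wells and 100% = ARNT alone without TACC3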
PGC1a acetyl inh – PGC1a acetylation modulation, inhibitor mode | U2OS PGC1a acetylation, AlphaScreen anti-acetyl-lysine; with virally co-expressed GCN5 acetyltransferase | inhibition, % at 15.6 µM | 350,000 tested, 0.17% active | AID 651687;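 active = every replicate shows inhibition of at least 40%; inconclusive = mean inhibition at least 40% but some replicate below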;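 note: 0% = neutral control wells and 100% = positive control wells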
ERAP1 inh – blocks human ERAP1 aminopeptidase activity | Q9NZ08 | recombinant ERAP1, Leu-AMC fluorescence, 60 min | inhibition, % at 10.7 µM | 340,000 tested, 0.15% active | AID 652197;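 active = mean replicate inhibition of at least 30%, or all replicates individually reaching that 30% level; inactive = mean below 30% and not every replicate reaching it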;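 note: 0% = neutral control wells and 100% = L-leucinethiol positive control wells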
Target sequence (Q9NZ08 whole entry, looked up): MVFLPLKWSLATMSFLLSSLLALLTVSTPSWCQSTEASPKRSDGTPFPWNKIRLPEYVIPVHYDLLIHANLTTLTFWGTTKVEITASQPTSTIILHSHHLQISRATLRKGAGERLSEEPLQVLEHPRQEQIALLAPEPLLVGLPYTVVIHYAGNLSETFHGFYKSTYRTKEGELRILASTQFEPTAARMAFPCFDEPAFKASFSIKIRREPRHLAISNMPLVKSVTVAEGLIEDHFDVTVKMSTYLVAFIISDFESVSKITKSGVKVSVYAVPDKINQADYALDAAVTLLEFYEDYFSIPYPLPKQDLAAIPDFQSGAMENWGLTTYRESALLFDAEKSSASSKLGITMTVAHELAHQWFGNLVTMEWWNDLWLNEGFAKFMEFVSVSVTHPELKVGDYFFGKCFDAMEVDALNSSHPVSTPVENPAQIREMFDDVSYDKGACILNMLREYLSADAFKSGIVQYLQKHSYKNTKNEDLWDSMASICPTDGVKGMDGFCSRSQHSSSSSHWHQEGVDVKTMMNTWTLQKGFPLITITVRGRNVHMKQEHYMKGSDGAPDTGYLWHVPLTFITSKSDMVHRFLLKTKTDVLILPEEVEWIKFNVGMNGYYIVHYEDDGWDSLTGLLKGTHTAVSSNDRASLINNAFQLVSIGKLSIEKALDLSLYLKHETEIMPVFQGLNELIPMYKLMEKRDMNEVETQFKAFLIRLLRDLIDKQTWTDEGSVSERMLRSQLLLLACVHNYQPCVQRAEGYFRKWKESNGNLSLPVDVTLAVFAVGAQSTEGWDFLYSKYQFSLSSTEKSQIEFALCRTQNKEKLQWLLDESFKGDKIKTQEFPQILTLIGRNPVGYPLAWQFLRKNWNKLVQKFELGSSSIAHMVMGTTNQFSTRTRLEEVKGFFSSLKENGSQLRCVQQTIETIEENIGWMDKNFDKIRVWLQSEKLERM
The depositor's hits bear a star; ? = inconclusive; · = no result shown.

SMILES	rRNA inh HTS	Casp6 inh	S100A4 MyoIIA	ARNT-TACC3 inh	PGC1a acetyl inh	ERAP1 inh
COCC(=O)N1[C@H](CO)[C@@H](c2ccccc2)C12CN(C(=O)c1cccc(F)c1)C2	1.1	-2.4	3.7	·	2.0	-3.1
Cc1c(O)cc2c(c1O)C(=O)CC(c1ccc(O)cc1)O2 (stereo unspecified)	·	46.1*	3.1	-1.0	0.5	·
CCCOc1ccc(N2C(=O)CC(SCCc3nc4ccccc4[nH]3)C2=O)cc1 (stereo unspecified)	-30.6*	0.0	2.5	0.5	·	1.4
COC(=O)[C@]1(C)CCC[C@@]2(C)C3CC[C@@]4(C)C[C@]3(CCC21)CC(=O)N4 (stereo partly specified)	-27.5*	·	12.0	2.2	·	-0.4
O=[N+]([O-])c1cc(Cl)cc(/C=N/NC(=S)Nc2ccc(S(=O)(=O)N3CCOCC3)cc2)c1O	-19.7	19.6	48.3	69.6*	·	-1.3
COc1ccc(-c2c[n+](CC(=O)c3cccs3)c3n2CCC3)cc1	-21.3	-14.7	3.2	-0.4	-2.6	-2.7
COP(=O)(OC)c1ccc(NCc2cc(O)ccc2O)cc1	16.1	53.1*	0.7	-5.5	·	3.1
O=C(CCl)N=c1sccn1Cc1ccccc1Cl	-4.2	4.3	1.9	-2.8	52.3*	0.3
O=C1c2ccccc2NC(c2ccc(-c3cccc([N+](=O)[O-])c3)o2)N1O (stereo unspecified)	-20.8*	19.0	-0.9	15.7	·	5.4
COc1ccc(-c2cc(C(F)(F)F)nc(S(=O)(=O)CCCC(=O)Nc3cc(C)on3)n2)cc1OC	-5.0	5.8	0.9	9.6	·	36.6*
O=C1S/C(=C\C=C\c2ccco2)C(=O)N1c1ccccc1	·	·	·	13.5	·	·
O=C(NC1CCCCCCC1O)c1ccccc1 (stereo unspecified)	11.4	-1.0	-15.8	-6.4	57.1*	0.1
O=C1OC(OC2CCCCC2)(c2ccccc2)c2ccccc21 (stereo unspecified)	-21.9*	2.1	-7.5	-8.4	-16.8	0.6
COc1ccc(C(=O)OCc2c(-c3ccccc3)ncc3ccccc23)cc1	-1.3	-2.1	5.0	-22.6	0.5	4.1
COc1ccccc1C(=O)COC(=O)c1ccccc1O	-1.4	1.5	-3.7	-13.3	7.4	8.1
Oc1ccc(Br)cc1CNc1ccccn1	-15.8*	2.4	-2.5	-4.1	-5.7	-5.5
O=C(OCCc1ccccc1)c1cc(O)c(O)c(O)c1	-40.0	29.1	0.0	2.4	8.4	3.2
Cc1ccc2c(c1)c1c(n2CC(O)CN2CCC(C)CC2)CCCC1 (stereo unspecified)	1.5	45.9*	-21.5	15.4	-0.5	·
CCc1ccccc1NC(=O)CNC(=O)CCc1nc2sc3c(c2c(=O)[nH]1)CCCC3	10.5	36.5*	-4.1	0.0	5.7	2.9
C[C@@H]1CN([C@@H](C)CO)C(=O)Cc2cc(NS(=O)(=O)c3ccc(F)cc3)ccc2O[C@@H]1CN(C)C(=O)Nc1ccc(F)cc1	2.0	·	-9.6	-4.0	6.2	-2.5
O=C(Nc1cc(S(=O)(=O)N2CCOCC2)ccc1N1CCCC1)c1ccccc1F	12.6	1.5	-0.4	·	-6.7	-7.1
COc1ccc(/C=C(\CC(=O)O)c2nc3ccccc3s2)cc1O	-25.2*	6.3	-6.1	0.8	·	2.2
COc1ccc(S(=O)(=O)N[C@@H]2CC[C@H](CC(=O)O)O[C@@H]2CO)cc1	0.9	-3.7	-2.7	-9.6	3.4	1.1
COc1cc(/C=C(\C#N)C(=O)c2ccc(O)c(O)c2)cc(I)c1O	·	62.7*	-15.3	51.1*	6.5	15.7
CNC(=O)C[C@H]1CC[C@@H]2[C@@H](COc3ccc(NC(=O)Nc4cccc(Cl)c4)cc3C(=O)N2C)O1	-14.5	-0.2	13.6	3.2	-14.9	-0.5
SMILES	rRNA inh HTS	Casp6 inh	S100A4 MyoIIA	ARNT-TACC3 inh	PGC1a acetyl inh	ERAP1 inh
COCCN(C(=O)COC(=O)Cc1cccc2ccccc12)c1c(N)n(Cc2ccccc2)c(=O)[nH]c1=O	-3.3	2.7	-1.1	-7.4	2.8	-1.3
O=C(c1ccccc1)c1nccn1-c1ccc(Cl)nn1	-36.2*	3.5	-1.2	-0.2	6.9	·
COc1cccc(OC)c1OCCCOc1cccc2cccnc12	-28.8*	0.7	-2.0	-6.1	7.9	2.7
O=C(O)C1=C(C(=O)O)C2C=CC1C2	4.7	52.5*	-4.1	-3.8	5.9	-3.2
O=C(CCc1nc2sc3c(c2c(=O)[nH]1)CCCC3)NCCc1ccccc1	0.7	2.2	-4.1	-1.6	12.2	4.6
O=C(O)c1cccc(S(=O)(=O)N(Cc2ccccc2)c2ccc(Cl)cc2)c1	-44.0*	26.1	-0.6	-4.8	-0.5	0.3
COc1cc(N)c2ncccc2c1Br	-10.7	92.9*	-1.1	107.4*	20.6	-2.0
Cc1c(C=O)c(Cl)n(C)c(=O)c1C#N	27.2	51.3*	-19.0	28.9	11.9	-1.6
COc1ccc(-c2ccc3n(c2=O)C[C@@H]2[C@@H](CO)[C@H](C(=O)N(C)C)N(CC4CCOCC4)[C@H]32)cc1	-3.2	5.0	8.7	-3.5	·	-1.9
O=C(COc1ccc2ccccc2c1Br)N1CCOCC1	·	·	·	-2.6	14.0	·
CC(=O)Nc1ccc(C(=O)NC2CCSc3ccccc32)cc1 (stereo unspecified)	2.8	-5.3	0.0	-3.2	2.0	0.1
O=C(O)c1cc(-c2ccc(/C=C3/SC(=S)N(Cc4ccccc4)C3=O)o2)ccc1Cl	6.5	51.1*	-3.7	1.1	4.1	-54.6
Fc1ccc(-c2nc3c4ccccc4ccn3c2Cc2ccccc2)cc1	16.7	-0.7	0.5	·	2.5	·
COc1ccccc1NC(=O)CN1CCN(CC(=O)Nc2ccccc2Cl)CC1	12.5	-2.1	-2.6	-18.2	3.5	-3.6
Cc1ccc(S(=O)(=O)N2CCN(Cc3ccccc3)CC2)cc1	-0.5	0.9	-2.0	-4.6	·	2.6
COCCn1c(SCC(=O)Nc2ccccc2F)nc2c([nH]c3ccccc32)c1=O	7.7	-3.4	-3.8	-3.0	-5.3	-1.0
C[C@@H]1CN([C@H](C)CO)C(=O)c2cc(NC(=O)C3CCCCC3)ccc2O[C@@H](C)CCCCO[C@@H]1CN(C)C(=O)Cc1ccccc1	-4.0	·	·	2.9	3.5	·
